Experimental data: ChEMBL document CHEMBL1765087, “Synthesis and evaluation of cardiac glycoside mimics as potential anticancer drugs” (Bioorg Med Chem, 2011)
pIC50: −log10 of the molar value.

How the values were obtained:
MCF7 = assay: Antiproliferative activity against human MCF7 cells assessed as cell viability treated for 48 hrs followed by compound washout measured after 72 hrs by fluorometric CellTiter-Blue reagent assay; assay type: functional, cell-based
How it was run: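 MCF-7 cells grown in DMEM Glutamax with 10% fetal calf serum, penicillin and streptomycin, 37 °C, 5% CO₂. Seeded 3000 cells/well in triplicate, cultured overnight, then given a dilution series of compound; equivalent DMSO dilution series used for normalization. 48 h exposure, then 72 h in fresh compound-free medium before viability read-out.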

Sus scrofa = species: Sus scrofa; assay: Binding affinity to pig kidney Na+/K+-ATPase assessed as inorganic phosphate release after 2 hrs
How it was run: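 Purified pig kidney Na⁺,K⁺-ATPase (specific activity 25–30 U/mg protein) preincubated 2 h with a range of inhibitor concentrations in 130 mM NaCl, 20 mM KCl, 4 mM MgCl₂, 30 mM histidine pH 7.4, 20 °C. 3 mM ATP added, 5 min reaction, released inorganic phosphate measured. Ouabain-insensitive activity (1 mM ouabain) subtracted. K_app from hyperbolic fit.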

| SMILES | pIC50 (MCF7) | Kapp (Sus scrofa) [µM] |
| --- | --- | --- |
| C[C@]12CC[C@H](SCCOCCOCCS[C@H]3CC[C@@]4(C)[C@H](CC[C@@H]5[C@@H]4CC[C@]4(C)[C@@H](C6=CC(=O)OC6)CC[C@]54O)C3)C[C@H]1CC[C@@H]1[C@@H]2CC[C@]2(C)[C@@H](C3=CC(=O)OC3)CC[C@]12O | 5.18 | 20.5 |
| C[C@]12CC[C@H](O)C[C@H]1CC[C@@H]1[C@@H]2CC[C@]2(C)[C@@H](C3=CC(=O)OC3)CC[C@]12O [DIGITOXIGENIN] | 6.22 | 0.52 |
| C[C@]12CC[C@H](S)C[C@H]1CC[C@@H]1[C@@H]2CC[C@]2(C)[C@@H](C3=CC(=O)OC3)CC[C@]12O | 6.30 | 0.42 |
| C[C@]12CC[C@H](SCCOCCS[C@H]3CC[C@@]4(C)[C@H](CC[C@@H]5[C@@H]4CC[C@]4(C)[C@@H](C6=CC(=O)OC6)CC[C@]54O)C3)C[C@H]1CC[C@@H]1[C@@H]2CC[C@]2(C)[C@@H](C3=CC(=O)OC3)CC[C@]12O | 5.07 | 17.2 |
| C[C@]12CC[C@H](SCCOCCOCCO)C[C@H]1CC[C@@H]1[C@@H]2CC[C@]2(C)[C@@H](C3=CC(=O)OC3)CC[C@]12O | 6.10 | 1.27 |
| C[C@]12CC[C@H](SCCOCCO)C[C@H]1CC[C@@H]1[C@@H]2CC[C@]2(C)[C@@H](C3=CC(=O)OC3)CC[C@]12O | 6.40 | 0.73 |
| C[C@]12CC[C@H](SCCOCCOCCOCCS[C@H]3CC[C@@]4(C)[C@H](CC[C@@H]5[C@@H]4CC[C@]4(C)[C@@H](C6=CC(=O)OC6)CC[C@]54O)C3)C[C@H]1CC[C@@H]1[C@@H]2CC[C@]2(C)[C@@H](C3=CC(=O)OC3)CC[C@]12O | 4.89 | > 53 |
| C[C@]12CC[C@H](SCCS[C@H]3CC[C@@]4(C)[C@H](CC[C@@H]5[C@@H]4CC[C@]4(C)[C@@H](C6=CC(=O)OC6)CC[C@]54O)C3)C[C@H]1CC[C@@H]1[C@@H]2CC[C@]2(C)[C@@H](C3=CC(=O)OC3)CC[C@]12O | 5.15 | 9.9 |
| C[C@H]1O[C@@H](O[C@H]2[C@@H](O)C[C@H](O[C@H]3[C@@H](O)C[C@H](O[C@H]4CC[C@@]5(C)[C@H](CC[C@@H]6[C@@H]5CC[C@]5(C)[C@@H](C7=CC(=O)OC7)CC[C@]65O)C4)O[C@@H]3C)O[C@@H]2C)C[C@H](O)[C@@H]1O [DIGITOXIN] | 7.70 | 0.99 |
| C[C@]12CC[C@H](SCCOCCOCCOCCO)C[C@H]1CC[C@@H]1[C@@H]2CC[C@]2(C)[C@@H](C3=CC(=O)OC3)CC[C@]12O | 5.85 | 2.1 |
| C[C@]12CC[C@H](SCCO)C[C@H]1CC[C@@H]1[C@@H]2CC[C@]2(C)[C@@H](C3=CC(=O)OC3)CC[C@]12O | 6.70 | 0.48 |
